Measured values reported in ChEMBL document CHEMBL4814064, “Azetidinimines as a novel series of non-covalent broad-spectrum inhibitors of β-lactamases with submicromolar activities against carbapenemases KPC-2 (class A), NDM-1 (class B) and OXA-48 (class D)” (Eur J Med Chem, 2021).

Tests used:
[1] = Inhibition of NDM-1 (unknown origin); set-up: species or system Bacteria
[2] = Inhibition of NDM-1 (unknown origin) expressed in Escherichia coli BW25113deltabamBdeltatolC mutant using nitrocefin as substrate by colorimetric analysis; set-up: species or system Bacteria
[3] = Inhibition of Escherichia coli NTBC121 NDM-1 by UV absorbance analysis
[4] = test system: HCT-116; assay: Cytotoxicity against human HCT-116 cells assessed as reduction in cell viability measured after 72 hrs by MTS assay; format: cell-based; conditions: HCT-116, 72 h
Summary of the method: (§1)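 Cells grown at 37 °C in 5% CO2: MRC-5 in DMEM and HCT116 in RPMI 1640, each with 10% FCS and 1% glutamine. Seeded at 2.5 × 10³ cells/well, dosed after 24 h, exposed 72 h, then read at 490 nm after 2 h with reagent. IC50 = concentration halving absorbance versus untreated; triplicate.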

[5] = biological target: Class A carbapenemase KPC-2 (Escherichia coli) (UniProt A8DS27); assay: Inhibition of KPC-2 (unknown origin) expressed in Escherichia coli BL21 (DE3) at 10 uM incubated for 3 mins by spectrophotometric analysis relative to control
Summary of the method: (§2)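 Preincubated 3 min with inhibitor in 100 mM phosphate pH 7. Imipenem 100 µM; hydrolysis followed at 297 nm for 600 s at 25 °C. IC50 from seven concentrations in triplicate; Ki by Cheng–Prusoff. Percent inhibition read at 10 µM.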

[6] = Inhibition of OXA-48 (unknown origin) expressed in Escherichia coli BL21 (DE3) incubated for 3 mins by spectrophotometric analysis; set-up: species or system Bacteria; conditions: read-out: Ki
Summary of the method: (§3)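 OXA-48 at 5.8 nM (His-tagged, expressed in BL21(DE3), purified in K2SO4 buffers) in 100 mM phosphate pH 7 plus 50 mM NaHCO3. Inhibitor preincubated 3 min; substrate 100 µM imipenem; initial velocities at 297 nm, 600 s, 25 °C. Seven inhibitor concentrations in triplicate give IC50, converted to Ki by Cheng–Prusoff; percent inhibition at 10 µM.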

[7] = Metabolic stability in mouse liver microsomes at 5 uM assessed as intrinsic clearance measured per mg protein by UPLC-MS/MS analysis; format: ADME, Microsome; conditions: read-out: CLH
Summary of the method: (§4)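 Test compound at 5 µM with 0.5 mg/mL pooled male mouse liver microsomes in 0.1 M phosphate pH 7.4 at 37 °C. Reaction started with 1 mM NADPH and sampled at 0–45 min in duplicate; a no-NADPH control was run. Quenched with cold acetonitrile; parent measured by UPLC-MS/MS (MRM). t1/2 from log-linear decay; CLint per mg microsomal protein.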

[8] = test system: Escherichia coli; assay: Potentiation of imipenem-induced antibacterial activity against Escherichia coli clinical isolate GUE expressing NDM-1 assessed as imipenem MIC at 100 uM incubated for 18 to 24 hrs by broth microdilution method (reference value: 16 ug/ml); format: functional; conditions: time 18-24 hrs
[9] = Metabolic stability in mouse liver microsomes at 5 uM after 45 min absence of NADPH by UPLC-MS/MS analysis; format: ADME, Microsome; conditions: read-out: Stabilty; summary of the method: as §4
[10] = biological target: Class A carbapenemase KPC-2 (Escherichia coli, UniProt A8DS27); assay: Inhibition of KPC-2 (unknown origin) expressed in Escherichia coli BL21 (DE3) incubated for 3 mins by spectrophotometric analysis; conditions: read-out: Ki; summary of the method: as §2
[11] = test system: Bacteria; assay: Inhibition of OXA-48 (unknown origin) expressed in Escherichia coli BL21 (DE3) at 10 uM incubated for 3 mins by spectrophotometric analysis relative to control; summary of the method: as §3
[12] = test system: Bacteria; assay: Inhibition of NDM-9 (unknown origin) expressed in Escherichia coli BL21(DE3) at 10 uM
Summary of the method: (§5)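 Enzymes cloned into pET41b from clinical enterobacterial DNA and expressed in E. coli BL21(DE3) overnight at 22 °C with 0.2 mM IPTG. His-tag affinity then Superdex 75 gel filtration (100 mM phosphate pH 7, 150 mM NaCl); dialysed into 10 mM Tris-HCl pH 7.6, with 50 µM ZnSO4 added for NDM and VIM variants.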

[13] = test system: Bacteria; assay: Inhibition of NDM-4 (unknown origin) expressed in Escherichia coli BL21(DE3) at 10 uM; summary of the method: as §5
[14] = test system: Escherichia coli; assay: Potentiation of imipenem-induced antibacterial activity against Escherichia coli clinical isolate GUE expressing NDM-1 assessed as imipenem MIC at 20 uM incubated for 18 to 24 hrs by broth microdilution method (reference value: 16 ug/ml); format: functional; conditions: time 18-24 hrs
[15] = test system: MRC5; assay: Cytotoxicity against human MRC-5 cells assessed as reduction in cell viability measured after 72 hrs by MTS assay; format: cell-based; conditions: MRC5, 72 h; summary of the method: as §1
[16] = test system: Bacteria; assay: Inhibition of NDM-1 (unknown origin) expressed in Escherichia coli BL21 (DE3) at 10 uM incubated for 3 mins by spectrophotometric analysis relative to control
Summary of the method: (§6)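 NDM-1 (1 nM, His-tagged, expressed in E. coli BL21(DE3) with 1 mM IPTG for 3 h at 37 °C, purified, kept with 50 µM ZnSO4). Run in 100 mM phosphate pH 7 with 50 µM ZnSO4, 3 min enzyme–inhibitor preincubation, then 100 µM imipenem. Initial rates at 297 nm over 600 s, 25 °C. Triplicate seven-point IC50 converted to Ki (Cheng–Prusoff); percent inhibition at 10 µM.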

[17] = test system: Bacteria; assay: Inhibition of VIM-1 (unknown origin) expressed in Escherichia coli BL21(DE3) at 10 uM; summary of the method: as §5
[18] = test system: Bacteria; assay: Inhibition of NDM-7 (unknown origin) expressed in Escherichia coli BL21(DE3) at 10 uM; summary of the method: as §5
[19] = Inhibition of NDM-1 (unknown origin) expressed in Escherichia coli BL21 (DE3) incubated for 3 mins by spectrophotometric analysis; set-up: species or system Bacteria; conditions: read-out: Ki; summary of the method: as §6
[20] = test system: Bacteria; assay: Inhibition of CTX-M-15 (unknown origin) expressed in Escherichia coli BL21(DE3) at 10 uM; summary of the method: as §5
[21] = test system: Escherichia coli; assay: Potentiation of imipenem-induced antibacterial activity against Escherichia coli clinical isolate GUE expressing NDM-1 assessed as imipenem MIC at 50 uM incubated for 18 to 24 hrs by broth microdilution method (reference value: 16 ug/ml); format: functional; conditions: time 18-24 hrs
[22] = test system: Bacteria; assay: Inhibition of VIM-52 (unknown origin) expressed in Escherichia coli BL21(DE3) at 10 uM; summary of the method: as §5
[23] = test system: Bacteria; assay: Inhibition of CMY-2 (unknown origin) expressed in Escherichia coli BL21(DE3) at 10 uM; summary of the method: as §5
[24] = test system: Escherichia coli; assay: Potentiation of imipenem-induced antibacterial activity against Escherichia coli clinical isolate GUE expressing NDM-1 assessed as fold change in imipenem MIC at 50 uM incubated for 18 to 24 hrs by broth microdilution method; format: functional; conditions: time 18-24 hrs
[25] = test system: Escherichia coli; assay: Potentiation of imipenem-induced antibacterial activity against Escherichia coli clinical isolate GUE expressing NDM-1 assessed as fold change in imipenem MIC at 200 uM incubated for 18 to 24 hrs by broth microdilution method; format: functional; conditions: time 18-24 hrs

| SMILES | inhibition [5] [%] | microsomal CLint at 5 µM [7] [µL/min/mg] | MIC [8] [µg/mL] | remaining at 0.75 h, 5 µM [9] [%] | Ki [10] [nM] | inhibition [11] [%] | MIC [14] [µg/mL] | inhibition [16] [%] | MIC [21] [µg/mL] | IC50 [4] [nM] | Ki [6] [nM] | IC50 [15] [nM] | Ki [19] [nM] | also measured |
| --- | --- | --- | --- | --- | --- | --- | --- | --- | --- | --- | --- | --- | --- | --- |
| CN1CCN(NC(=O)CN2C(=O)/C(=C/c3c(Cl)ccc(Cl)c3Cl)SC2=S)CC1 |  |  |  |  |  |  |  |  |  |  |  |  |  | IC50 [1]: 9440 nM |
| N[C@H](CN[C@H](CN[C@@H](CC(=O)O)C(=O)O)C(=O)O)C(=O)O |  |  |  |  |  |  |  |  |  |  |  |  |  | IC50 [2]: 4000 nM |
| O=C(O)c1ncsc1NS(=O)(=O)c1cccnc1 |  |  |  |  |  |  |  |  |  |  |  |  |  | IC50 [3]: 2670 nM |
| COc1ccc(N2/C(=N/c3ccc(I)cc3)CC2c2ccc(F)cc2)cc1 (racemic) | > 50 |  |  |  | 6490 | > 50 |  | > 50 |  |  | 450 |  | 500 |  |

The remaining molecules from weak to strong by Ki [10], led by results:

| inhibition [5] [%] | microsomal CLint at 5 µM [7] [µL/min/mg] | MIC [8] [µg/mL] | remaining at 0.75 h, 5 µM [9] [%] | Ki [10] [nM] | inhibition [11] [%] | MIC [14] [µg/mL] | inhibition [16] [%] | MIC [21] [µg/mL] | SMILES | IC50 [4] [nM] | Ki [6] [nM] | IC50 [15] [nM] | Ki [19] [nM] | also measured |
| --- | --- | --- | --- | --- | --- | --- | --- | --- | --- | --- | --- | --- | --- | --- |
| > 50 |  |  |  | 5660 | > 50 |  | > 50 |  | COc1ccc(N2/C(=N/c3ccc(I)cc3)CC2c2ccc(I)cc2)cc1 (racemic) |  | 510 |  | 370 |  |
| > 50 | 7.6 | 2 | 100 | 3690 | 41 | 16 | > 50 | 4 | Clc1ccc(C2C/C(=N\c3ccc(I)cc3)N2c2ccc(OCc3ccccc3)cc2)c(Cl)c1 (racemic) | > 100000 |  | > 100000 | 360 | fold change (FC) [24]: 4 |
| > 50 | 2 | 16 | 83 | 1890 | > 50 | 16 | > 50 | 16 | COc1ccc(N2/C(=N/c3ccc(I)cc3)CC2c2ccc(Cl)cc2Cl)cc1 (racemic) | > 100000 | 910 | > 100000 | 220 | fold change (FC) [25]: 2 |
| > 50 |  |  |  | 1840 | > 50 |  | > 50 |  | CCOc1ccc(N2/C(=N/c3ccc(I)cc3)CC2c2ccc3ccccc3c2)cc1 (racemic) |  | 700 |  | 250 |  |
| > 50 |  |  |  | 1810 | > 50 |  | > 50 |  | CCOc1ccc(N2/C(=N/c3ccc(OC)cc3)CC2c2ccc3ccccc3c2)cc1 (racemic) |  | 840 |  | 270 |  |
| > 50 | 13.9 | 4 | 96 | 280 | > 50 | 8 | > 50 | 4 | Oc1ccc(N2/C(=N/c3ccc(I)cc3)CC2c2ccc(Cl)cc2Cl)cc1 (racemic) | 32300 | 70 | 19900 | 70 | inhibition [12]: 100%; inhibition [13]: 100%; inhibition [17]: 100%; inhibition [18]: 100%; inhibition [20]: 83%; inhibition [22]: 0%; inhibition [23]: 86% |
